From ChEMBL document CHEMBL3407400, “Design, synthesis and biological evaluations of chirally pure 1,2,3,4-tertrahydroisoquinoline analogs as anti-cancer agents” (Eur J Med Chem, 2015)
The source made the active and inactive calls. No cut-off for these calls is given here.

Experiments:
HeLa = assay: Anticancer activity against human HeLa cells after 48 hrs by MTT assay; type: functional, cell-based
In short: (§1)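 Cell lines held in DMEM or MEM with 10% FBS and antibiotic-antimycotic at 37 °C, 5% CO2. Cells seeded at 1 × 10⁴ per well in DMEM with 10% FBS and left 24 h. Compounds diluted in medium and added alongside vehicle control for 48 h. MTT (5 mg/mL) added for 4 h, formazan dissolved in DMSO, absorbance read at 570 nm.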

DU-145 [1] = assay: Induction of apoptosis in human DU145 cells assessed as necrotic cells at 1 uM after 48 hrs by annexin V FITC/PI dual staining assay (reference value: 0.31 %); type: functional
DU-145 [2] = assay: Cell cycle arrest in human DU145 cells assessed as subG1 phase at 0.5 uM after 48 hrs by propidium iodide based flow cytometry (reference value: 9.36 %); type: functional
DU-145 [3] = assay: Induction of apoptosis in human DU145 cells assessed as down regulation of Bcl2 at 0.5 uM after 48 hrs by Western blot analysis relative to control; type: functional, cell-based
DU-145 [4] = assay: Induction of apoptosis in human DU145 cells assessed as early apoptotic cells at 0.5 uM after 48 hrs by annexin V FITC/PI dual staining assay (reference value: 0.77 %); type: functional
DU-145 [5] = assay: Induction of apoptosis in human DU145 cells assessed as viable cells at 0.5 uM after 48 hrs by annexin V FITC/PI dual staining assay (reference value: 96.45 %); type: functional; conditions: DU-145, 48 h, read-out: Activity
DU-145 [6] = assay: Induction of apoptosis in human DU145 cells assessed as viable cells at 1 uM after 48 hrs by annexin V FITC/PI dual staining assay (reference value: 96.45 %); type: functional; conditions: DU-145, 48 h, read-out: Activity
DU-145 [7] = assay: Induction of apoptosis in human DU145 cells assessed as up regulation of Bax at 0.5 uM after 48 hrs by Western blot analysis relative to control; type: functional, cell-based
DU-145 [8] = assay: Disruption of microtubule network in human DU145 cells at 50 uM after 48 hrs by immunohistochemistry analysis; type: cell-based
DU-145 [9] = assay: Cell cycle arrest in human DU145 cells assessed as G0/G1 phase at 1 uM after 48 hrs by propidium iodide based flow cytometry (reference value: 79.15 %); type: functional
DU-145 [10] = assay: Induction of apoptosis in human DU145 cells assessed as activation of caspase 3 at 0.5 to 1 uM after 48 hrs by fluorometric assay relative to control; type: functional
In short: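 DU-145 cells treated for 48 h. Fluorometric caspase-3 kit used: […] substrate added to cell lysate, 1 h at 37 °C. Fluorescence read at excitation 400 nm, emission 505 nm.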

A549 = assay: Anticancer activity against human A549 cells after 48 hrs by MTT assay; type: functional, cell-based; conditions: A549, 48 h; in short: as §1
DU-145 [11] = assay: Induction of apoptosis in human DU145 cells assessed as early apoptotic cells at 1 uM after 48 hrs by annexin V FITC/PI dual staining assay (reference value: 0.77 %); type: functional
DU-145 [12] = assay: Induction of apoptosis in human DU145 cells assessed as DNA fragmentation at 0.5 uM after 48 hrs by agarose gel electrophoresis; type: functional, cell-based
In short: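 DU-145 cells (1 × 10⁶) seeded, then treated 24 h later for 48 h. Lysate cleared, then digested with SDS/RNase A (2 h, 56 °C) and proteinase K (2 h, 37 °C). DNA precipitated with ammonium acetate and ice-cold ethanol, dissolved in TE. Laddering resolved on 2% agarose.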

HepG2 = assay: Anticancer activity against human HepG2 cells after 48 hrs by MTT assay; type: functional, cell-based; conditions: HepG2, 48 h; in short: as §1
DU-145 [13] = assay: Anticancer activity against human DU145 cells after 48 hrs by MTT assay; type: functional, cell-based; conditions: DU-145, 48 h; in short: as §1
DU-145 [14] = assay: Induction of apoptosis in human DU145 cells assessed as late apoptotic cells at 0.5 uM after 48 hrs by annexin V FITC/PI dual staining assay (reference value: 2.47 %); type: functional
DU-145 [15] = assay: Cell cycle arrest in human DU145 cells assessed as subG1 phase at 1 uM after 48 hrs by propidium iodide based flow cytometry (reference value: 9.36 %); type: functional
DU-145 [16] = assay: Cell cycle arrest in human DU145 cells assessed as S phase at 0.5 uM after 48 hrs by propidium iodide based flow cytometry (reference value: 1.65 %); type: functional
Tubulin = assay: Inhibition of tubulin (unknown origin) polymerization by fluorescence assay; type: protein-complex assay, Homo sapiens
DU-145 [17] = assay: Cell cycle arrest in human DU145 cells assessed as S phase at 1 uM after 48 hrs by propidium iodide based flow cytometry (reference value: 1.65 %); type: functional
DU-145 [18] = assay: Cell cycle arrest in human DU145 cells assessed as G2/M phase at 0.5 uM after 48 hrs by propidium iodide based flow cytometry (reference value: 6.75 %); type: functional
DU-145 [19] = assay: Cell cycle arrest in human DU145 cells assessed as G0/G1 phase at 0.5 uM after 48 hrs by propidium iodide based flow cytometry (reference value: 79.15 %); type: functional
DU-145 [20] = assay: Induction of apoptosis in human DU145 cells assessed as necrotic cells at 0.5 uM after 48 hrs by annexin V FITC/PI dual staining assay (reference value: 0.31 %); type: functional
DU-145 [21] = assay: Cell cycle arrest in human DU145 cells assessed as G2/M phase at 1 uM after 48 hrs by propidium iodide based flow cytometry (reference value: 6.75 %); type: functional
DU-145 [22] = assay: Induction of apoptosis in human DU145 cells assessed as late apoptotic cells at 1 uM after 48 hrs by annexin V FITC/PI dual staining assay (reference value: 2.47 %); type: functional
MCF7 = assay: Anticancer activity against human MCF7 cells after 48 hrs by MTT assay; type: functional, cell-based; conditions: MCF7, 48 h; in short: as §1

`Cc1ccc(S(=O)(=O)N2C[C@H]3[C@H](OCc4ccccc4)c4ccccc4CN3C(=O)[C@@H]2C)cc1` showed an IC50 (HeLa) of 7.31 µM, an Activity (DU-145 [1]) of 4.7% and an Activity (DU-145 [2]) of 8.25%. The Activity (DU-145 [3]) was “Active”, the Activity (DU-145 [4]) was 1.88% and the viability at 0.5 µM (DU-145 [5]) was 92.8%. For the same compound, the viability at 1 µM (DU-145 [6]) was 69.2%, the Activity (DU-145 [7]) was “Active” and the Activity (DU-145 [8]) was “Active”. The Activity (DU-145 [9]) was 46.67%, the “fold change (FC)” value (DU-145 [10]) was 3 and the IC50 (A549) was 2.45 µM. The Activity (DU-145 [11]) was 4.94%, the Activity (DU-145 [12]) was “Active” and the IC50 (HepG2) was 1.7 µM. The IC50 (DU-145 [13]) was 1.23 µM, the Activity (DU-145 [14]) was 4.45% and the Activity (DU-145 [15]) was 6.74%. It also gave an Activity (DU-145 [16]) of 2.8%, an IC50 (Tubulin) of 3.55 µM and an Activity (DU-145 [17]) of 1.83%. It also gave an Activity (DU-145 [18]) of 16.96%, an Activity (DU-145 [19]) of 68.53% and an Activity (DU-145 [20]) of 0.82%. It also gave an Activity (DU-145 [21]) of 40.27%, an Activity (DU-145 [22]) of 21.14% and an IC50 (MCF7) of 5.49 µM.
